# FGF22 binding-1 = binders of human FGF22 protein, primary screen, FGF22 synaptogenesis inhibitor project, biophysical, thermal shift, single point. recombinant FGF22 thermal shift, SYPRO orange fluorescence; percent of sucrose octasulfate shift, DMSO zero. activity (Tm shift, normalised), % at 9.99 µM. hit rate 1.5% among 340,000. Fibroblast growth factor 22 (Homo sapiens), Q9HCT0;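 active = mean Tm shift, scaled 0 neutral to 100 positive control, at about 1.3% or above, every replicate too, limit read from the data; inconclusive = no clear call, values can overlap the other calls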
# Target sequence (Q9HCT0 whole entry, looked up): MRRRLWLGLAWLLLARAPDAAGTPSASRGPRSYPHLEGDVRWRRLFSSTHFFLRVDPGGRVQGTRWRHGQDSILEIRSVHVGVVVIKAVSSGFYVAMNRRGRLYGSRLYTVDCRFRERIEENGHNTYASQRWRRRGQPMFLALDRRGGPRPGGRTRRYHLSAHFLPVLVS
# ARNT-TACC3 inh = disruptors of ARNT/TACC3 protein interaction, primary screen, biochemical, AlphaScreen, single concentration | Transforming acidic coiled-coil-containing protein 3 (Homo sapiens), Q9Y6A5 | AlphaScreen His-ARNT PAS-B/GST-TACC3 binding, luminescence; TACC3 fragment carries E629A point mutation | inhibition, % at 9.99 µM | hit rate 0.66% among 390,000 | AID 623870, 2012;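 active = mean inhibition of replicates at least 50% and at least half of replicates each reaching 50%; inconclusive = half or more replicates reach 50% but mean below 50%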;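 note: 0% = complete ARNT plus TACC3 wells and 100% = ARNT alone without TACC3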
# Xi reactivation = activators of inactive X chromosome reactivation, primary screen, imaging, XiGFP fibroblasts, GFP high-content imaging, set 2; hit rate 0.055% among 360,000; activation, % at 7.58 µM; XiGFP mouse fibroblasts, % GFP-positive cells imaging, 3 d; cells co-treated with 5-aza-dC sensitizer; scaled so ellipticine positive control = 100%; AID 743238, 2013;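 active = mean normalized replicate activation at least 10% and every replicate at or above 10%; inconclusive = only one of the two criteria met; inactive = mean below 10% and not all replicates reach 10%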;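 note: 0% = median of on-plate neutral control wells and 100% = ellipticine 6 µM median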
#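 Material: XiGFP fibroblasts, SV40-immortalized; Buffer or medium: DMEM containing 5-aza-dC; Compound dosing: single point; Times: 3 days compound exposure.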
# FN deposition inh = inhibitors of fibronectin matrix deposition, primary screen, AH1F cells, Alexa488-fibronectin fluorescence, plate reader; inhibition, % at 12.6 µM; AH1F fibroblasts, overnight; hit rate 0.086% among 350,000; AID 743247, 2014;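 active = mean inhibition across replicates of 30% or more, regardless of how many single replicates reach that level; inconclusive = mean under 30% yet at least half of replicates reach 30%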;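 note: positive control wells lacked labelled fibronectin entirely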
#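 Material: AH1F fibroblasts assembling fluorescent fibronectin matrix; amount: 10000 AH1F cells/well; medium: DMEM, 2% serum; reagent: Alexa488-fibronectin, 24 nM final in well; dosing: single compound dose, delivered by pin transfer; incubation: 1 h adhesion, overnight exposure; detection: fluorescence after three HBSS washes, excitation 485 nm, emission 525 nm; measure: fibronectin deposition inhibition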
# SIRT5 block = SIRT5 desuccinylase inhibitors, primary screen, biochemical, fluorescence imaging, single point, set 5; hit rate 1.1% among 330,000; inhibition, % at 15 µM; Purified SirT5, succinyl-peptide AMC, trypsin-coupled fluorescence; AID 652115, 2013; in the data active = inhibition above about 15%; inconclusive = no clear call, values can overlap the other calls
# DENV2 CPE rescue = inhibitors of DENV2 cytopathic effect, primary screen, cell-based, plate reader, single concentration; hit rate 1.7% among 350,000; CPE inhibition, % at 9.99 µM; DENV2-infected cells, cytopathic effect rescue; in the data active = CPE inhibition above about 20%, passing the limit was not always enough; inconclusive = no clear call, values can overlap the other calls; tested in BHK-21 cells;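 note: 0% = median of neutral control wells and 100% = median of positive control wells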
# FGF22 binding-2 = binders of human FGF22 protein, dose response, FGF22 synaptogenesis inhibitor project, biophysical, thermal shift, cherry-pick retest; shares compounds with FGF22 binding-1; recombinant FGF22 thermal shift, SYPRO orange fluorescence; thermal shift activity, °C (ΔTm) at 38 µM; hit rate 2% among 1,000;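 active = fitted rise in melting shift crosses a set limit at or below the top valid dose tested; inconclusive = flat fit at mid-level activity, or a poor quality fit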
# TSA no protein = compound-only thermal shift signal without protein, dose response, artefact control for FGF22 binder project, biochemical, cherry-picked samples, RT-PCR instrument; AC50, µM (doses to about 38 µM); AID 743019, 2013; hit rate 2% among 1,000; compound-only SYPRO orange thermal shift counter-screen, no protein; shares compounds with FGF22 binding-1;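 active = rising signal whose fitted curve reaches the 0.54 level within the top valid dose, showing a melting point, actives reach about 13 µM in these data; inactive = the rest, including activity in the opposite direction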; note: value is where the raw curve crosses a fixed level and not half-maximal
# * hit, by the source's call; i = inactive; u = inconclusive; x = not tested or not shown; [ ] = another dose, or the depositor's remark. In the library only some 3.8% were active in any assay of this set; here they are far more common.
SMILES,FGF22 binding-1,ARNT-TACC3 inh,Xi reactivation,FN deposition inh,SIRT5 block,DENV2 CPE rescue,FGF22 binding-2,TSA no protein
COc1cccc(-c2ccc([C@@H]3[C@H](CO)N4CCCCN(C(=O)Cc5ccncc5)C[C@@H]34)cc2)c1,1,-22,0,-4,0,0,x,x
CC=Cc1ccc2n(c1=O)C[C@@H]1[C@@H](CO)[C@H](C(=O)O)[C@H]2N1S(=O)(=O)c1ccccc1C (mixture of isomers),0,1,1,x,-8,u,x,x
CC1([N+](=O)[O-])COP(=O)(NC2CC2)OC1 (centres undefined),46*,-2,0,9,1,-1,x,i
Cc1ccccc1-n1c(O)c(/C=N/NC(=O)c2ccccc2O)c(=O)[nH]c1=S,1.8*,57*,x,4,1,2,-0.058,i
CC=Cc1ccc2n(c1=O)C[C@H]1[C@H](CO)[C@@H](C(=O)N(C)C)N[C@@H]21 (mixture of isomers),1.7*,-10,0,-4,-7,-7,0.031,i
CCOC(=O)c1ccc(N=Cc2c(O)n(-c3ccccc3F)c(=S)[nH]c2=O)cc1,0,-3,0,4,-1,-3,x,x
O=C(Cc1ccccc1)N1CC2(C1)[C@H](c1ccccc1)[C@@H](CO)N2Cc1cccc(F)c1,0,x,0,x,0,3,x,x
COc1cccc(-c2ccc([C@@H]3[C@@H](CO)N4CCCCN(C(=O)Cc5ccncc5)C[C@@H]34)cc2)c1,1.4*,x,0,-1,0,6,0.065[42 µM],i
COc1ccc(C#Cc2ccc([C@@H]3[C@H](CO)N4CCCCN(C(=O)Cc5ccncc5)C[C@@H]34)cc2)cc1,0,12,0,x,5,11,x,x

# Screening data (PubChem)
